ChEMBL document CHEMBL4118253, “Expedient synthesis and biological evaluation of alkenyl acyclic nucleoside phosphonate prodrugs” (Bioorg Med Chem, 2018)

Legend:
[1] = Cytotoxicity against HEL cells assessed as alteration of cell morphology by microscopic analysis; format: cell-based; conditions: human
Outline: (§1)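 The value is the minimal cytotoxic concentration (MCC), the lowest concentration that causes a microscopically visible change in cell morphology. It was read in the same HEL or Vero cell cultures used for the antiviral tests.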

Human adenovirus 2 = assay: Antiviral activity against Adenovirus 2 infected in HEL cells assessed as inhibition of virus-induced cytopathicity; format: functional, organism-based; conditions: Human mastadenovirus C
Influenza A virus [2] = assay: Antiviral activity against Influenza A virus H1N1 infected in MDCK cells assessed as inhibition of virus-induced visual cytopathicity; format: functional, organism-based
Influenza A virus H3N2 [3] = assay: Antiviral activity against Influenza A virus H3N2 infected in MDCK cells assessed as inhibition of virus-induced visual cytopathicity; format: functional, organism-based
Influenza B virus [4] = assay: Antiviral activity against Influenza B virus infected in MDCK cells assessed as inhibition of virus-induced visual cytopathicity; format: functional, organism-based
Influenza A virus H3N2 [5] = assay: Antiviral activity against Influenza A virus H3N2 infected in MDCK cells assessed as inhibition of virus-induced cytopathicity by MTS assay; format: functional, organism-based
Influenza B virus [6] = assay: Antiviral activity against Influenza B virus infected in MDCK cells assessed as inhibition of virus-induced cytopathicity by MTS assay; format: functional, organism-based
[7] = Cytotoxicity against MDCK cells assessed as alteration of cell morphology by microscopic analysis; format: cell-based, Canis lupus familiaris; conditions: dog
Influenza A virus [8] = assay: Antiviral activity against Influenza A virus H1N1 infected in MDCK cells assessed as inhibition of virus-induced cytopathicity by MTS assay; format: functional, organism-based
Human betaherpesvirus 5 [9] = assay: Antiviral activity against Human cytomegalovirus AD169 infected in HEL cells assessed as inhibition of virus-induced cytopathicity; format: functional, organism-based; conditions: Human betaherpesvirus 5, AD169, HEL
Vaccinia virus = assay: Antiviral activity against Vaccinia virus infected in HEL cells assessed as inhibition of virus-induced cytopathicity; format: functional, organism-based; conditions: Orthopoxvirus vaccinia
Human alphaherpesvirus 1 [10] = assay: Antiviral activity against acyclovir-resistant thymidine kinase deficient Herpes simplex virus 1 KOS infected in HEL cells assessed as inhibition of virus-induced cytopathicity; format: functional, organism-based; conditions: Human alphaherpesvirus 1, KOS
Human alphaherpesvirus 3 [11] = assay: Antiviral activity against thymidine kinase deficient Varicella-Zoster virus infected in HEL cells assessed as reduction in virus plaque formation; format: functional, organism-based; conditions: Human alphaherpesvirus 3, HEL
Punta Toro virus = assay: Antiviral activity against Punta Toro virus infected in African green monkey Vero cells assessed as inhibition of virus-induced cytopathicity; format: functional, organism-based
[12] = tested on: Mammalian orthoreovirus 1; assay: Antiviral activity against Reovirus-1 infected in human HeLa cells assessed as inhibition of virus-induced cytopathicity; format: functional, organism-based; conditions: Mammalian orthoreovirus 1, HeLa
Human respirovirus 3 = assay: Antiviral activity against Parainfluenza virus 3 infected in human HeLa cells assessed as inhibition of virus-induced cytopathicity; format: functional, organism-based; conditions: Human respirovirus 3, HeLa
Coxsackievirus B4 = assay: Antiviral activity against Coxsackie virus B4 infected in African green monkey Vero cells assessed as inhibition of virus-induced cytopathicity; format: functional, organism-based; conditions: Enterovirus B
[13] = Cytotoxicity against African green monkey Vero cells assessed as alteration of cell morphology by microscopic analysis; format: cell-based; conditions: chlorocebus sabaeus; outline: as §1
[14] = tested on: Vesicular stomatitis virus; assay: Antiviral activity against Vesicular stomatitis virus infected in human HeLa cells assessed as inhibition of virus-induced cytopathicity; format: functional, organism-based
[15] = tested on: Respiratory syncytial virus; assay: Antiviral activity against Respiratory syncytial virus infected in human HeLa cells assessed as inhibition of virus-induced cytopathicity; format: functional, organism-based
Human alphaherpesvirus 1 [16] = assay: Antiviral activity against Herpes simplex virus 1 KOS infected in HEL cells assessed as inhibition of virus-induced cytopathicity; format: functional, organism-based; conditions: Human alphaherpesvirus 1, KOS
Human betaherpesvirus 5 [17] = assay: Antiviral activity against Human cytomegalovirus Davis infected in HEL cells assessed as inhibition of virus-induced cytopathicity; format: functional, organism-based; conditions: Human betaherpesvirus 5, Davis
[18] = Cytotoxicity against human HeLa cells assessed as alteration of cell morphology by microscopic analysis; format: cell-based
Human coronavirus 229E = assay: Antiviral activity against Human coronavirus 229E infected in HEL cells assessed as inhibition of virus-induced cytopathicity; format: functional, organism-based
Human alphaherpesvirus 2 = assay: Antiviral activity against Herpes simplex virus 2 G infected in HEL cells assessed as inhibition of virus-induced cytopathicity; format: functional, organism-based; conditions: Human alphaherpesvirus 2, strain G
Yellow fever virus = assay: Antiviral activity against Yellow fever virus infected in African green monkey Vero cells assessed as inhibition of virus-induced cytopathicity; format: functional, organism-based
Sindbis virus = assay: Antiviral activity against Sindbis Virus infected in African green monkey Vero cells assessed as inhibition of virus-induced cytopathicity; format: functional, organism-based
Human alphaherpesvirus 3 [19] = assay: Antiviral activity against thymidine kinase expressing Varicella-Zoster virus infected in HEL cells assessed as reduction in virus plaque formation; format: functional, organism-based; conditions: Human alphaherpesvirus 3, HEL

| Structure (SMILES) | MCC [1] [µM] | EC50 (Human adenovirus 2) [µM] | EC50 (Influenza A virus [2]) [µM] | EC50 (Influenza A virus H3N2 [3]) [µM] | EC50 (Influenza B virus [4]) [µM] | EC50 (Influenza A virus H3N2 [5]) [µM] | EC50 (Influenza B virus [6]) [µM] | MCC [7] [µM] | EC50 (Influenza A virus [8]) [µM] | EC50 (Vaccinia virus) [µM] | EC50 [12] [µM] | EC50 (Human respirovirus 3) [µM] | EC50 (Coxsackievirus B4) [µM] | MCC [13] [µM] | further results |
| --- | --- | --- | --- | --- | --- | --- | --- | --- | --- | --- | --- | --- | --- | --- | --- |
| Cc1cn([C@H]2C[C@H](F)[C@@H](CO)O2)c(=O)[nH]c1=O [ALOVUDINE] | > 250 | 1.2 | – | – | – | – | – | – | – | – | – | – | – | – | – |
| NC12CC3CC(CC(C3)C1)C2 [AMANTADINE] | – | – | 1.8 | 2 | > 100 | 1.6 | > 100 | > 100 | 1.4 | – | – | – | – | – | – |
| Nc1ccn(C[C@@H](CO)OCP(=O)(O)O)c(=O)n1 [CIDOFOVIR] | > 250 | 22 | – | – | – | – | – | – | – | 37 | – | – | – | – | EC50 (Human betaherpesvirus 5 [9]): 1.24 µM |
| Nc1nc2c(ncn2COCCO)c(=O)[nH]1 [ACYCLOVIR] | 250 to 440 | – | – | – | – | – | – | – | – | > 250 | – | – | – | – | EC50 (Human alphaherpesvirus 1 [10]): 126 µM |
| O=c1[nH]c(=O)n([C@H]2C[C@H](O)[C@@H](CO)O2)cc1/C=C/Br [BRIVUDINE] | 250 to 300 | – | – | – | – | – | – | – | – | 19 | – | – | – | – | EC50 (Human alphaherpesvirus 3 [11]): 0.57 µM |
| CC(N)C12CC3CC(CC(C3)C1)C2 (stereo unspecified) [RIMANTADINE] | – | – | > 200 | 0.4 | > 200 | 0.7 | > 200 | > 200 | > 200 | – | – | – | – | – | – |
| CCOC(=O)C1=C[C@@H](OC(CC)CC)[C@H](NC(C)=O)[C@@H](N)C1 [OSELTAMIVIR] | – | – | 1.5 | > 100 | 2.9 | > 100 | – | > 100 | 0.2 | – | – | – | – | – | – |
| COc1c(C)c2c(c(O)c1C/C=C(\C)CCC(=O)O)C(=O)OC2 [MYCOPHENOLIC ACID] | – | – | – | – | – | – | – | – | – | – | 6.8 | 0.4 | > 100 | > 100 | EC50 (Punta Toro virus): 6.1 µM |
| C/C(=C\CP(=O)(N[C@@H](C)C(=O)OC(C)C)Oc1cccc2ccccc12)Cn1cc(C)c(=O)[nH]c1=O (stereo partly specified) | > 100 | > 100 | > 100 | > 100 | > 100 | > 100 | > 100 | > 100 | > 100 | > 100 | > 100 | > 100 | > 100 | ≥ 20 | EC50 (Human alphaherpesvirus 1 [10]): > 100 µM; EC50 (Human betaherpesvirus 5 [9]): > 100 µM; EC50 [14]: > 100 µM; EC50 [15]: > 100 µM; EC50 (Human alphaherpesvirus 1 [16]): > 100 µM; EC50 (Human betaherpesvirus 5 [17]): > 100 µM; MCC [18]: ≥ 20 µM; EC50 (Human coronavirus 229E): > 100 µM; EC50 (Human alphaherpesvirus 2): > 100 µM; EC50 (Yellow fever virus): > 100 µM; EC50 (Punta Toro virus): > 100 µM; EC50 (Sindbis virus): > 100 µM; EC50 (Human alphaherpesvirus 3 [11]): > 100 µM |
| C/C(=C/CP(=O)(N[C@@H](C)C(=O)OCc1ccccc1)Oc1cccc2c1CCCC2)Cn1cc(C)c(=O)[nH]c1=O (stereo partly specified) | > 100 | > 100 | > 100 | > 100 | > 100 | > 100 | > 100 | > 100 | > 100 | > 100 | > 100 | > 100 | > 100 | ≥ 20 | EC50 (Human alphaherpesvirus 1 [10]): > 100 µM; EC50 (Human alphaherpesvirus 3 [19]): 17 µM; EC50 [14]: > 100 µM; EC50 [15]: > 100 µM; EC50 (Human alphaherpesvirus 1 [16]): > 100 µM; EC50 (Human betaherpesvirus 5 [17]): 76.5 µM; MCC [18]: ≥ 20 µM; EC50 (Human coronavirus 229E): > 100 µM; EC50 (Human alphaherpesvirus 2): > 100 µM; EC50 (Yellow fever virus): > 100 µM; EC50 (Punta Toro virus): > 100 µM; EC50 (Sindbis virus): > 100 µM; EC50 (Human alphaherpesvirus 3 [11]): 65.1 µM |
| NC(=O)c1ncn([C@@H]2O[C@H](CO)[C@@H](O)[C@H]2O)n1 [RIBAVIRIN] | – | – | – | – | – | – | – | > 100 | – | – | > 250 | 95 | > 250 | > 250 | EC50 [15]: 25 µM; MCC [18]: > 250 µM; EC50 (Yellow fever virus): > 250 µM; EC50 (Sindbis virus): > 250 µM |
| Nc1nc2c(ncn2COC(CO)CO)c(=O)[nH]1 [GANCICLOVIR] | > 100 | – | – | – | – | – | – | – | – | > 100 | – | – | – | – | EC50 (Human betaherpesvirus 5 [9]): 11.4 µM; EC50 (Human betaherpesvirus 5 [17]): 2.29 µM |
| Nc1ccn([C@H]2CC[C@@H](CO)O2)c(=O)n1 [ZALCITABINE] | > 250 | 10 | – | – | – | – | – | – | – | – | – | – | – | – | – |
